Results as given in ChEMBL document CHEMBL4402611, “Phenyl(thio)phosphon(amid)ate Benzenesulfonamides as Potent and Selective Inhibitors of Human Carbonic Anhydrases II and VII Counteract Allodynia in a Mouse Model of Oxaliplatin-Induced Neuropathy” (J Med Chem, 2020).
Active and inactive are the calls of the source.

Tests used:
[1] = molecular target: Carbonic anhydrase 5A, mitochondrial (Homo sapiens, UniProt P35218); test: Inhibition of human recombinant carbonic anhydrase 5A preincubated with enzyme for 1 hr prior to testing by phenol red-based stopped-flow CO2 hydration assay
Sequence of Carbonic anhydrase 5A, mitochondrial (P35218 whole entry): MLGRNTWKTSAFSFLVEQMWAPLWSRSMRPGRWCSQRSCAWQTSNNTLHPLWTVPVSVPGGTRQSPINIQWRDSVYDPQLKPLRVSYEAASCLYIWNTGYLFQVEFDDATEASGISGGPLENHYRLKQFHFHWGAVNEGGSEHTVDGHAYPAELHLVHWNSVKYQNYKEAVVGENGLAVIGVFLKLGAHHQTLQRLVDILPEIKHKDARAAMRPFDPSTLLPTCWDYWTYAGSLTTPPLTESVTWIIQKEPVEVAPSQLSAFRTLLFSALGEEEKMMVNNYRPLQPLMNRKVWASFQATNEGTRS

Carbonic anhydrase 12 = Carbonic anhydrase 12 (Homo sapiens, UniProt O43570); test: Inhibition of human recombinant carbonic anhydrase 12 preincubated with enzyme for 1 hr prior to testing by phenol red-based stopped-flow CO2 hydration assay
Sequence of Carbonic anhydrase 12 (O43570 whole entry): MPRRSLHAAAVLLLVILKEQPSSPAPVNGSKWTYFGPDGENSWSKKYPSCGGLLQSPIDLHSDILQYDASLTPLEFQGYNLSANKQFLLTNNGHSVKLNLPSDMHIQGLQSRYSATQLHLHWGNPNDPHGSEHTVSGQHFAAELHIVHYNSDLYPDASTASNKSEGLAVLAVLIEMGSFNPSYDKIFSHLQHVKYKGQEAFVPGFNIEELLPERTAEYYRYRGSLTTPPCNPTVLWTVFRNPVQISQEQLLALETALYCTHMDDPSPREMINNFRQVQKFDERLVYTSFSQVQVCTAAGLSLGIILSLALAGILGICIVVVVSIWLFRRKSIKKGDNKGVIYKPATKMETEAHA

Mus musculus [2] = test: Antinociceptive activity in CD-1 albino mouse model of oxaliplatin-induced neuropathic pain assessed as decrease in pain-related behaviour measured as licking latency at 50 mg/kg, po treated on day 15 post oxaliplatin treatment and measured after 15 to 45 mins post dose by cold plate test; type: functional, organism-based
In short: (§1)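 Male CD-1 mice (22–25 g) given oxaliplatin 2.4 mg kg–1 i.p. in 5% glucose on days 1–2, 5–9 and 12–14 (10 injections). On day 15, compounds were suspended in 1% CMC and given once orally. Cold plate held at 4 °C; latency to first hind-paw licking recorded, 30 s cutoff. Readings taken before dosing and at 15, 30, 45 and 60 min after. 12 mice per group over two sets, observers blinded.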

Carbonic anhydrase 4 = Carbonic anhydrase 4 (Homo sapiens, UniProt P22748); test: Inhibition of human recombinant carbonic anhydrase 4 preincubated with enzyme for 1 hr prior to testing by phenol red-based stopped-flow CO2 hydration assay
Sequence of Carbonic anhydrase 4 (P22748 whole entry): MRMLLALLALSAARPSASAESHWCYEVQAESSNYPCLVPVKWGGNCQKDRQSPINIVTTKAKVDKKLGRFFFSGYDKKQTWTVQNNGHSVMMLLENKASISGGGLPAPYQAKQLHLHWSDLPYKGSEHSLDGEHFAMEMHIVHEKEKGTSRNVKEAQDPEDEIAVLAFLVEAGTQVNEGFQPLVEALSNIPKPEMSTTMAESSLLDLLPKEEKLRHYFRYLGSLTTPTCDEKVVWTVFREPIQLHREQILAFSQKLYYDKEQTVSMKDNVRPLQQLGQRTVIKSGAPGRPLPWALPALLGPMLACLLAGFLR

Carbonic anhydrase 7 = Carbonic anhydrase 7 (Homo sapiens, UniProt P43166); test: Inhibition of human recombinant carbonic anhydrase 7 preincubated with enzyme for 1 hr prior to testing by phenol red-based stopped-flow CO2 hydration assay
Sequence of Carbonic anhydrase 7 (P43166 whole entry): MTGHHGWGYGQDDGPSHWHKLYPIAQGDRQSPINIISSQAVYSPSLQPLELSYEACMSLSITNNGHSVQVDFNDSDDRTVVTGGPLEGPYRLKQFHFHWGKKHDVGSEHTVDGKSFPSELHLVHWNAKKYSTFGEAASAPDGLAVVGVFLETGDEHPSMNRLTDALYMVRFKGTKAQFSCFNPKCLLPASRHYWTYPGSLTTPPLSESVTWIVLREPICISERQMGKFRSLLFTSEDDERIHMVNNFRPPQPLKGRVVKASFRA

Carbonic anhydrase 2 = Carbonic anhydrase 2 (Homo sapiens, UniProt P00918); test: Inhibition of human recombinant carbonic anhydrase 2 preincubated with enzyme for 1 hr prior to testing by phenol red-based stopped-flow CO2 hydration assay
[3] = molecular target: Carbonic anhydrase 5B, mitochondrial (Homo sapiens, UniProt Q9Y2D0); test: Inhibition of human recombinant carbonic anhydrase 5B preincubated with enzyme for 1 hr prior to testing by phenol red-based stopped-flow CO2 hydration assay
Sequence of Carbonic anhydrase 5B, mitochondrial (Q9Y2D0 whole entry): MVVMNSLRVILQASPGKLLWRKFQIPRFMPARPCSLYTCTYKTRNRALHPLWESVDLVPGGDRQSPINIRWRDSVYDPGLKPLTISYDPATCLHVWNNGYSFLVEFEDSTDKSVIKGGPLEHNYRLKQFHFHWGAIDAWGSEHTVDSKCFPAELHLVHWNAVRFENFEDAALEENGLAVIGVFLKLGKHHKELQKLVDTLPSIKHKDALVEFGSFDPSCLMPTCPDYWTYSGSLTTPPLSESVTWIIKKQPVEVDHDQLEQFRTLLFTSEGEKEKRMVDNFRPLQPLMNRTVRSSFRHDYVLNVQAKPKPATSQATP

Carbonic anhydrase 1 = Carbonic anhydrase 1 (Homo sapiens, UniProt P00915); test: Inhibition of human recombinant carbonic anhydrase 1 preincubated with enzyme for 1 hr prior to testing by phenol red-based stopped-flow CO2 hydration assay
Sequence of Carbonic anhydrase 1 (P00915 whole entry): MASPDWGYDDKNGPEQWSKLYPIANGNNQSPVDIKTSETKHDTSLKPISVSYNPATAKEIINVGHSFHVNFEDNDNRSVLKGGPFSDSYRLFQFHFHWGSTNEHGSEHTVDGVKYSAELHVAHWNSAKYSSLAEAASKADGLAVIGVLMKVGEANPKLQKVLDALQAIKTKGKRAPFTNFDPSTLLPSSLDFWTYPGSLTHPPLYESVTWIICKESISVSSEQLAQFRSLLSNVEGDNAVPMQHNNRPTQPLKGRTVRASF

Carbonic anhydrase 9 = Carbonic anhydrase 9 (Homo sapiens, UniProt Q16790); test: Inhibition of human recombinant carbonic anhydrase 9 preincubated with enzyme for 1 hr prior to testing by phenol red-based stopped-flow CO2 hydration assay; type: single protein
[4] = Stability of compound in human plasma measured up to 120 mins by LC-MS/MS analysis; type: ADME, cell-free; settings: 2 h
In short: (§2)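 Analyte (1 μM final) incubated at 37 °C in PBS, 10 mM HCl (pH 2) or human plasma. Sampling at 0, 30, 60 and 120 min, each in triplicate. Samples were quenched with acetonitrile containing verapamil internal standard, centrifuged and diluted. Read-out was LC–MS/MS with positive ESI and MRM on a PFP column.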

[5] = Stability of compound in aqueous HCl solution assessed as half life at pH 2 measured up to 120 mins by LC-MS/MS analysis; type: physicochemical; settings: buffer, pH 2, 2 h
In short: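 Analyte (1 μM final) incubated at 37 °C in 10 mM aqueous HCl (pH 2), sampled in triplicate at 0, 30, 60 and 120 min. Quenched with acetonitrile containing verapamil internal standard, then quantified by LC–MS/MS with positive-ion MRM. Half-life taken from the degradation profile.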

[6] = Stability of compound in PBS buffer measured up to 120 mins by LC-MS/MS analysis; type: physicochemical; settings: 2 h; in short: as §2
Mus musculus [7] = test: Antinociceptive activity in CD-1 albino mouse model of oxaliplatin-induced neuropathic pain assessed as decrease in pain-related behaviour measured as licking latency at 10 to 100 mg/kg, po treated on day 15 post oxaliplatin treatment and measured after 15 to 30 mins post dose by cold plate test; type: functional, organism-based; in short: as §1
[8] = Stability of compound in aqueous HCl solution at pH 2 measured up to 120 mins by LC-MS/MS analysis; type: physicochemical; settings: buffer, pH 2, 2 h; in short: as §2
[9] = Solubility of compound in water; type: physicochemical; settings: buffer
Mus musculus [10] = test: Antinociceptive activity in orally dosed CD-1 albino mouse model of oxaliplatin-induced neuropathic pain assessed as decrease in pain-related behaviour measured as licking latency treated on day 15 post oxaliplatin treatment and measured after 15 to 60 mins post dose by cold plate test; type: functional, organism-based; in short: as §1
Mus musculus [11] = test: Antinociceptive activity in CD-1 albino mouse model of oxaliplatin-induced neuropathic pain assessed as decrease in pain-related behaviour measured as licking latency at 100 mg/kg, po treated on day 15 post oxaliplatin treatment and measured after 30 to 45 mins post dose by cold plate test; type: functional, organism-based; in short: as §1
Mus musculus [12] = test: Antinociceptive activity in orally dosed CD-1 albino mouse model of oxaliplatin-induced neuropathic pain assessed as decrease in pain-related behaviour measured as licking latency treated on day 15 post oxaliplatin treatment and measured upto 45 mins post dose by cold plate test; type: functional, organism-based; in short: as §1
Mus musculus [13] = test: (§3) Antinociceptive activity in CD-1 albino mouse model of oxaliplatin-induced neuropathic pain assessed as decrease in pain-related behaviour measured as licking latency at 100 mg/kg, po treated on day 15 post oxaliplatin treatment and measured after 30 mins post dose by cold plate test; type: functional, organism-based; in short: as §1
Mus musculus [14] = test: as §3, with “15” for “30”, “test (reference value: 18.1 +/- 0.3 sec)” for “test”; type: functional

SMILES | Ki [1] | Ki (Carbonic anhydrase 12) | Activity (Mus musculus [2]) | Ki (Carbonic anhydrase 4) | Ki (Carbonic anhydrase 7) | Ki (Carbonic anhydrase 2) | Ki [3] | Ki (Carbonic anhydrase 1) | Ki (Carbonic anhydrase 9) | Stability [4] | Stability [5] | Stability [6] | Activity (Mus musculus [7]) | Stability [8] | solubility [9] | Activity (Mus musculus [10]) | Activity (Mus musculus [11]) | Activity (Mus musculus [12]) | Activity (Mus musculus [13]) | Time (Mus musculus [14])
C#CCO[P@@](=O)(Oc1ccc(S(N)(=O)=O)cc1)c1ccccc1 | 66.5 nM | 49.2 nM | inactive | 1980 nM | 71.3 nM | 56.4 nM | 66.1 nM | 365 nM |  |  |  |  |  |  |  |  |  |  |  | 
CCCNP(=O)(Oc1ccc(S(N)(=O)=O)cc1)c1ccccc1 (racemic) | 85.2 nM | 17.3 nM |  | 1520 nM | 20.8 nM | 26.2 nM | 33.7 nM | 759 nM | 3.2 nM |  |  |  |  |  |  |  |  |  |  | 
NS(=O)(=O)c1ccc(OP(=O)(c2ccccc2)N2CCOCC2)cc1 (racemic) | 43.9 nM | 27.6 nM |  | 120 nM | 30.5 nM | 7.9 nM | 27.4 nM | 318 nM | 11.1 nM |  |  |  |  |  |  |  |  |  |  | 
NS(=O)(=O)c1ccc(OP(=O)(Sc2ccccc2)c2ccccc2)cc1 (racemic) | 382 nM | 39.2 nM |  | 2630 nM | 15.7 nM | 34.9 nM | 28.7 nM | 1630 nM | 6.6 nM |  |  |  |  |  |  |  |  |  |  | 
NS(=O)(=O)c1ccc(OP(=O)(c2ccccc2)N2CCCC2)cc1 (racemic) | 78.3 nM | 58.1 nM |  | 308 nM | 9.3 nM | 1.7 nM | 25.6 nM | 242 nM | 28.9 nM | Stable | Unstable | Stable |  |  |  |  |  |  |  | 
CN1CCN(P(=O)(Oc2ccc(S(N)(=O)=O)cc2)c2ccccc2)CC1 (racemic) | 164 nM | 25.3 nM |  | 76.9 nM | 17 nM | 9.1 nM | 47.3 nM | 391 nM | 61.9 nM | Stable |  | Stable | Active | Stable | Soluble |  |  |  |  | 
NS(=O)(=O)c1ccc(OP(=O)(O)c2ccccc2)cc1 | 76.3 nM | 30.8 nM |  | 220 nM | 16.1 nM | 37.9 nM | 52.8 nM | 197 nM | 26.1 nM |  |  |  |  |  |  |  |  |  |  | 
COCCOP(=O)(Oc1ccc(S(N)(=O)=O)cc1)c1ccccc1 (racemic) | 59.3 nM | 35.7 nM |  | 1640 nM | 25 nM | 28.5 nM | 67.2 nM | 780 nM | 12.1 nM |  |  |  |  |  |  |  |  |  |  | 
C#CCO[P@](=O)(Oc1ccc(S(N)(=O)=O)cc1)c1ccccc1 | 108 nM | 17.3 nM | Active | 746 nM | 1.1 nM | 0.78 nM | 19.2 nM | 564 nM |  |  |  |  |  |  |  |  |  |  |  | 
C#CCOP(=O)(Oc1ccc(S(N)(=O)=O)cc1)c1ccccc1 (racemic) | 82.1 nM | 26.7 nM |  | 1320 nM | 12.2 nM | 3.6 nM | 38.4 nM | 415 nM |  | Stable |  | Stable |  | Stable |  | Dose-dependent effect | Active |  |  | 
NS(=O)(=O)c1ccc(OP(=O)(NCc2ccccc2)c2ccccc2)cc1 (racemic) | 59.1 nM | 19.7 nM |  | 644 nM | 15.4 nM | 52.9 nM | 68.7 nM | 1710 nM | 2.6 nM |  |  |  |  |  |  |  |  |  |  | 
CC(C)OP(=O)(Oc1ccc(S(N)(=O)=O)cc1)c1ccccc1 (racemic) | 101 nM | 42 nM |  | 1200 nM | 6.2 nM | 12.8 nM | 19.8 nM | 308 nM | 17.5 nM | Stable |  | Stable |  | Stable |  |  |  | Dose-dependent effect |  | 
NP(=O)(Oc1ccc(S(N)(=O)=O)cc1)c1ccccc1 (racemic) | 41.3 nM | 15.4 nM |  | 292 nM | 18.9 nM | 17.9 nM | 12.6 nM | 195 nM | 20.9 nM |  |  |  |  |  |  |  |  |  |  | 
NS(=O)(=O)c1ccc(OP(=O)(Oc2ccc(S(N)(=O)=O)cc2)c2ccccc2)cc1 | 284 nM | 16.9 nM |  | 360 nM | 7.7 nM | 3.2 nM | 15 nM | 671 nM | 19.7 nM | Stable |  | Stable |  | Stable | Insoluble |  |  |  | Active | 
CCOP(=O)(Oc1ccc(S(N)(=O)=O)cc1)c1ccccc1 (racemic) | 143 nM | 22.4 nM |  | 425 nM | 38.2 nM | 36.6 nM | 40.1 nM | 398 nM | 18.7 nM |  |  |  |  |  |  |  |  |  |  | 
CCSP(=O)(Oc1ccc(S(N)(=O)=O)cc1)c1ccccc1 (racemic) | 94.3 nM | 34.1 nM |  | 1390 nM | 41.5 nM | 30.2 nM | 96.7 nM | 727 nM | 27 nM |  |  |  |  |  |  |  |  |  |  | 
NS(=O)(=O)c1ccc(OP(=O)(Oc2ccccc2)c2ccccc2)cc1 (racemic) | 470 nM | 24.6 nM |  | 2620 nM | 31.4 nM | 15.2 nM | 22.7 nM | 971 nM | 13.2 nM |  |  |  |  |  |  |  |  |  |  | 
NS(=O)(=O)c1ccc(OP(=O)(SCc2ccccc2)c2ccccc2)cc1 (racemic) | 151 nM | 21.3 nM |  | 4460 nM | 75.5 nM | 64.8 nM | 58.4 nM | 3260 nM | 25 nM |  |  |  |  |  |  |  |  |  |  | 
CC(=O)Nc1nnc(S(N)(=O)=O)s1 [ACETAZOLAMIDE] |  |  |  |  |  |  |  |  |  |  |  |  |  |  |  |  |  |  |  | 15.8 s
CCN(CC)P(=O)(Oc1ccc(S(N)(=O)=O)cc1)c1ccccc1 (racemic) | 107 nM | 46.8 nM |  | 371 nM | 13.5 nM | 17.5 nM | 49.1 nM | 521 nM | 19.5 nM |  |  |  |  |  |  |  |  |  |  | 
NS(=O)(=O)c1ccc(OP(=O)(Nc2ccccc2)c2ccccc2)cc1 (racemic) | 185 nM | 20.9 nM |  | 860 nM | 5.5 nM | 2.4 nM | 24 nM | 818 nM | 19.6 nM | Stable |  | Stable | Active | Stable |  |  |  |  |  | 
COP(=O)(Oc1ccc(S(N)(=O)=O)cc1)c1ccccc1 (racemic) | 51.7 nM | 47.2 nM |  | 259 nM | 36 nM | 11.4 nM | 24.3 nM | 495 nM | 16.2 nM |  |  |  |  |  |  |  |  |  |  | 
CCCCCCCCCCCCSP(=O)(Oc1ccc(S(N)(=O)=O)cc1)c1ccccc1 (racemic) | 642 nM | 47.8 nM |  | 4160 nM | 101 nM | 234 nM | 225 nM | 8350 nM | 51.2 nM |  |  |  |  |  |  |  |  |  |  | 
